High-throughput results as filed in PubChem.
Most compounds without a hit are left out; they make up all but 2.6% or so of the library.
SKN-1 inh = C. elegans SKN-1 inhibition; C. elegans VP596 Pgst-4::GFP/RFP ratio, acrylamide-induced, 24 h; inhibition, % at 21.8 µM; hit rate 0.49% among 360,000;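 active = interference check ratio from 0.5 to 1.5 plus GFP to RFP signal ratio inhibition reaching or exceeding a fixed threshold, cut at about 30% in these data, passing the limit was not always enough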
Rce1 inh = inhibitors of yeast Ras-converting enzyme; Q03530; yeast membranes, quenched prenylated peptide cleavage fluorescence; calls only; hit rate 0.27% among 290,000; AID 2563;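 active = fall in fluorescence gain of 50% or more versus controls, with final raw signal at or below 3038400; inconclusive = same 50% fall but final raw signal above 3038400; inactive = fall in fluorescence gain under 50%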;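 also: plate controls were neutral control wells for no effect and wells lacking membranes for full effect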
T cell modulator = T cell immune modulators affecting CD8 T cell-vesicle binding; AID 2052; response (vesicle binding), % at 7 µM; hit rate 0.068% among 330,000; 2C CD8+ T cell-vesicle binding, flow cytometry; stronger effect = lower value;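 active = response, share of CD8 T cells binding vesicles, and their 90th percentile fluorescence all below set limits, cut at about 80% in these data, passing the limit was not always enough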;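 also: values below 100% mean blocked vesicle binding to the CD8+ T cells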
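Material: 2C TCR transgenic mouse naive CD8+ T cells, MACS-purified. Also added: QL9-charged Drosophila Ld/ICAM-1/B7-1 vesicles. Timing: binding 1.5 h at 37 °C. Measured by: high-throughput flow cytometry with anti-B7-1 and anti-CD8 staining. Read-out: percent CD8+ FL2 mean versus row control. Controls: Unloaded micro-vesicles (low), QL9 vesicles with 0.7% DMSO (high).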
Myeloid diff MLP = compounds promoting myeloid differentiation. hit rate 1% among 360,000. calls only at 10 µM. ER-HoxA9 myeloid progenitors, lysozyme-GFP differentiation, flow cytometry;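 active = normalized GFP-positive differentiation at or above the plate's own cutoff, the solvent-only control mean plus 3 SD; inconclusive = no clear call, values can overlap the other calls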;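 also: cells exposed to compound for four days before flow analysis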
Rin1 Abl inh = inhibitors of human Rin1-Abl protein interaction. P00519+Q13671. TR-FRET Rin1/Abl binding, biochemical. inhibition, % at 7.35 µM. hit rate 0.4% among 360,000; in the data active = inhibition above about 5%, passing the limit was not always enough
GRK2 aptamer HTS = inhibitors of human GRK2 displacing RNA aptamer. bead flow cytometry, FAM-aptamer displacement from GRK2. hit rate 0.59% among 330,000. inhibition of aptamer binding, % at 10 µM. P25098. AID 488847;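 active = inhibition of aptamer binding above 40%, roughly 3 SD of noise, on plates passing a quality check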;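 also: median bead fluorescence of bound FAM aptamer so fluorescent compounds give negative values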
Target sequence (P25098 whole entry, looked up): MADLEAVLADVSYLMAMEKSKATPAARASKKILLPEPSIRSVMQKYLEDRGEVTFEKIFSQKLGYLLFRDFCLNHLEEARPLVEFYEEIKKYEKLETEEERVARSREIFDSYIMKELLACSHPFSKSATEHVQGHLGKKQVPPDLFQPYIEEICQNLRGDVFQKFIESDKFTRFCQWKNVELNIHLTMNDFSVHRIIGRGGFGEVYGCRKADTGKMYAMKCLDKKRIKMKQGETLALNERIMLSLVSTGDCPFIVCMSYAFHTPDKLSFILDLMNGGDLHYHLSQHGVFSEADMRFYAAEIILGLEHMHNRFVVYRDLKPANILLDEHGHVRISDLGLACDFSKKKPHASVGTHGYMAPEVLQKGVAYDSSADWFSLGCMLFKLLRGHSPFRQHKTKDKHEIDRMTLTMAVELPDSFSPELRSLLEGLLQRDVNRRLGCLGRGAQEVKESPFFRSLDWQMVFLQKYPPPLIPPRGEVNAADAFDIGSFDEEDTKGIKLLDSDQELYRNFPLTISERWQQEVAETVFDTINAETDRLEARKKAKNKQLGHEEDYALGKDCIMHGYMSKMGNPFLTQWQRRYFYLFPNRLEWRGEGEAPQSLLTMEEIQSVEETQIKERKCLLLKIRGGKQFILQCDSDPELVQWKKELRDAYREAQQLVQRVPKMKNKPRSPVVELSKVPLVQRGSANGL
* marks the source's active call; other numbers are inactive results; i = inactive; ? = inconclusive; · = no result given; + = active, no number; ! = not confirmed by another sample.

SMILES	SKN-1 inh	Rce1 inh	T cell modulator	Myeloid diff MLP	Rin1 Abl inh	GRK2 aptamer HTS
CCCCCCCCOc1ccc(C2OC34CCCCC3C(C#N)(C#N)C2(C#N)C(=N)O4)cc1 (centres undefined)	47.0*	i	220.0	i	-2.1	0.0
O=C(Nc1ccc(OCC(=O)N2CCOCC2)cc1)Nc1cccc2ccccc12	11.0	i	0.0	i	-9.9	3.0
CCCCCCCCCn1c2c(c(=N)c3c1CCC3)CCC2	-13.4	i	321.5	·	2.4	0.0
O=C(Nc1cc(Cl)ccc1O)c1cc(-c2ccco2)on1	-9.2	i	475.2	?	-2.0	2.0
CCOC(=O)c1sc(NC(=O)CC)nc1C	-0.9	i	i	i	-0.3	2.0
CN(C)S(=O)(=O)c1ccc(C(=O)Nc2ccccc2F)cc1	-8.3	i	142.7	i	-3.0	1.0
Cc1cccc2cc(C#N)c(SCC(=O)Nc3ccccc3N3CCOCC3)nc12	12.8	i	0.0	+	-5.2	2.0
CCOC(=O)Nc1nc(-c2ccc(Cl)cc2Cl)cs1	57.1*	i	275.6	i	1.2	0.0
O=C(Nc1nccs1)c1ccc(-c2ccccc2[N+](=O)[O-])o1	36.1*	i	0.0	i	-4.3	0.0
CCC(C)Sc1ccc(-c2nc3cnccn3c2NC2CCCCC2)cc1 (centres undefined)	15.1	i	471.0	i	0.8	0.0
CCOc1cc(C(=O)N(C)CC(=O)Nc2cccc(F)c2)ccc1OCC(=O)N1CCOCC1	-12.3	i	196.3	·	4.2	0.0
COc1cc(/C=C2\SC(=Nc3ccc(O)cc3)NC2=O)cc(OC)c1OC	·	i	315.8	·	·	5.0
COC(=O)C1=CN(c2ccc3c(c2)OCO3)C(N)=C(C#N)C1c1ccccc1 (centres undefined)	14.1	·	·	+	·	·
N/C(=N\OC(=O)c1ccccc1Cl)c1cccc([N+](=O)[O-])c1	12.3	i	159.4	i	-1.9	2.0
CSc1ccc(Cl)c(C(=O)NCc2ccco2)c1	41.5*	i	299.5	i	-3.2	1.0
Fc1ccc2cc(-c3ccccc3)ncc2c1	40.2*	·	276.5	i	0.8	0.0
C#CCOCCOCCOCCNc1nc(N2CCOCC2)nc(N2CCN(C(=O)CCCCCCCCCCNC(=O)[C@@H]([C@H](C)CC)n3cc(CCCCCN)nn3)CC2)n1	3.7	·	282.7	+	2.9	2.0
COc1ccc(CC(=O)NCC(=O)Nc2ccccc2Br)cc1	-7.2	i	432.1	i	1.0	0.0
COC(=O)c1ccc(CSc2nc3c(c(=O)n2-c2ccc(Br)cc2)SCC3)o1	10.5	i	748.0	+	5.4	0.0
Cc1cccc(NC(=O)c2ccc3c(c2)C(=O)N(c2ccccc2C)C3=O)n1	43.0*	i	237.4	i	4.8	0.0
Clc1ccccc1Cn1nnc2c(NCCN3CCOCC3)ncnc21	1.7	i	447.1	i	-2.0	3.0
COCc1cc(C)nc2sc(C(=O)Nc3ccccc3Br)c(N)c12	0.7	·	369.2	i	-2.8	2.0
Cc1cccc2[nH]c3c(N4CCC5(CC4)OCCO5)ncnc3c12	-0.2	+	202.5	i	-5.4	3.0
Cc1[nH]c2ccccc2c1/C=C/C(=O)c1ccccc1	13.0	i	185.1	+	-1.0	0.0
CCOc1ccc(S(=O)(=O)Nc2cc(SCC(=O)O)c(O)c3ccccc23)cc1	-8.6	i	150.0	i	4.4	2.0
SMILES	SKN-1 inh	Rce1 inh	T cell modulator	Myeloid diff MLP	Rin1 Abl inh	GRK2 aptamer HTS
CC1CCCN(c2ccc(C(=O)Nc3cccnc3)cc2[N+](=O)[O-])C1 (centres undefined)	11.6	i	288.4	i	-3.1	1.0
CC(C)[C@H](NC(=O)C1CC(=O)N(c2ccc3c(c2)OCO3)C1)C(=O)NC1CCCC1 (some centres undefined)	13.8	i	364.8	i	0.5	4.0
S=C(NNC(=S)Nc1ccc(Cl)cc1)NNc1ccccc1	14.5	·	·	i	-2.9	·
CCOC(=O)CN1C(=O)C(=O)N(Cc2c(C)cc(C)cc2C)C1=O	2.6	i	303.5	+	-0.5	10.0
COc1ccc(NC(=O)CNC(=O)c2cccs2)cc1Cl	-3.3	i	383.4	i	-0.6	2.0
COc1ccc(-c2cc3nc(C)c(CCC(=O)N4CCN(c5ccccn5)CC4)c(C)n3n2)c(OC)c1	8.9	+	171.4	i	2.1	2.0
Cc1ccc(CNC(=O)c2cc(-c3ccccc3)nn2CC2CC(c3cccc([N+](=O)[O-])c3)=NO2)cc1 (centres undefined)	-1.0	+	·	i	5.6	·
O=C(CCl)Nc1ncc(S(=O)(=O)c2ccc([N+](=O)[O-])cc2)s1	-5.9	·	375.7	i	1.9	0.0
CN1CCN(NC(=O)NC2CCCCC2)CC1	4.6	i	70.5	i	3.9	0.0
CCn1c2ccccc2c2cc(NC(=O)CSc3nnc(-c4ccccc4)o3)ccc21	-4.5	i	203.3	+	-4.3	0.0
Nc1nc(N)c2nc(-c3ccccc3)c(N)nc2n1	10.9	?	549.2	+	-4.0	0.0
CCOC(=O)C(C)On1c(-c2ccc(Cl)cc2)nc2ccc([N+](=O)[O-])cc21 (centres undefined)	41.2*	i	301.9	i	-4.1	4.0
CCCCC1OC23CCCCC2C(C#N)(C#N)C1(C#N)C(=N)O3 (centres undefined)	28.2	i	291.4	i	-2.1	3.0
CCN(C[C@H]1N[C@@](C)(C(=O)OC)[C@H]2C(=O)N(Cc3ccccc3)C(=O)[C@@H]12)C(=O)c1ccccc1	12.2	·	283.3	i	-2.0	0.0
CCO[C@@H]1OC(C(=O)N2CCOCC2)=C[C@H](C2CCCCC2)[C@H]1CCCO	1.1	i	122.2	+	-0.6	12.0
OC(Cc1ccccc1Br)c1ncc(-c2ccc(Cl)cc2)[nH]1 (centres undefined)	6.3	·	·	i	-0.2	·
Cc1ccc(S(=O)(=O)N2CCN(C(=O)c3cc4c(C)nn(-c5ccccc5)c4s3)CC2)cc1	8.2	+	660.9	i	0.6	0.0
CC(NC(=O)c1ccncc1)c1ccc(Br)cc1 (centres undefined)	4.6	i	161.2	i	-0.6	1.0
COc1cc(CNc2ccc3[nH]c(=O)[nH]c3c2)ccc1OCc1ccc(C)cc1	5.6	i	145.4	i	-0.1	1.0
O=C(CNC(=S)NC(=O)c1ccc(Br)o1)c1ccccc1	-5.4	i	194.2	+	2.7	0.0
Cc1ccc(-c2nc3cccnc3o2)cc1NC(=O)COc1ccc(C(C)(C)C)cc1	43.0*	i	354.2	i	-0.1	2.0
CCOn1c(=O)c[n+]([O-])c2ccccc21	-6.7	i	666.3	+	3.3	2.0
CN(Cc1ccccc1)C(=O)c1ncn2c1C(=O)N(C)CC2	5.8	·	·	i	-0.8	·
CC(C)(C)NC(=O)C(c1cccs1)N(C(=O)c1csnn1)c1cccc(F)c1 (centres undefined)	-15.2	i	232.7	i	0.5	3.0
O=C(COC(=O)C1CC2CCCC(C1)C2=O)NNC(=O)c1ccc([N+](=O)[O-])cc1 (centres undefined)	19.3	i	628.6	i	-0.6	0.0
